A selection: hits, their analogues and other compounds. The true share with any hit is near 1.9%.
DAGLB inhibitor: DAGLB lipase inhibitors, primary screen, biochemical, fluorescence, HTS. Diacylglycerol lipase-beta (Homo sapiens), Q8NCG7. HEK293T DAGLB membrane lysate, EnzChek fluorogenic substrate. inhibition, % at 5.17 µM. 340,000 tested, 0.059% active. AID 504411, 2011; in the data active = inhibition above about 34%;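 also: 0% = enzyme with vehicle and 100% = wells lacking enzyme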
PLCg1 inh: PLC-gamma1 enzyme inhibitors, primary screen, biochemical, fluorescence, purified enzyme | 1-phosphatidylinositol 4,5-bisphosphate phosphodiesterase gamma-1 (Homo sapiens), P19174 | fluorogenic substrate | inhibition, % at 12.2 µM | 370,000 tested, 0.84% active | AID 720700, 2013; in the data active = inhibition above about 9.5%
sPLA2-III inh: human group III sPLA2 inhibitors, primary screen, biochemical, QFRET, BODIPY PC-A2 liposome substrate. Group 3 secretory phospholipase A2 (Homo sapiens), Q9NZ20. inhibition, % at 12.2 µM. AID 743126, 2013. QFRET BODIPY PC-A2 liposome hydrolysis, fluorescence. 370,000 tested, 0.56% active;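 active = inhibition above mean plus 3 SD of compounds lying within the high and low control bounds, cut at about 19% in these data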;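 also: 0% = median of test compound wells and 100% = no enzyme DMSO wells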
TbMetRS inhib: T. brucei MetRS inhibitors, primary screen, biochemical, luminescence; AID 624268, 2012; 360,000 tested, 0.4% active; methionyl-tRNA synthetase (Trypanosoma brucei brucei); inhibition, % at 11.9 µM; purified T. brucei MetRS, ATP depletion, Kinase-Glo luminescence;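 active = inhibition above a per-plate cutoff of the control wells' mean inhibition plus 3 SD, cut at about 5.5% in these data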;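 also: 0% = DMSO wells median and 100% = median of wells with control inhibitor compound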
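Material: parasite MetRS enzyme / Replication: singlicate, one well per compound / Signal: luminescence of leftover ATP / Schedule: 2 h aminoacylation at 25 °C after 15 min preincubation / Medium: HEPES-MgCl2-KCl buffer plus DTT, spermine, BSA, pyrophosphatase / Doses: 11.9 µM single point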
PLC-beta3 inh: human PLC-beta3 inhibitors, primary screen, biochemical, fluorescence; 1-phosphatidylinositol 4,5-bisphosphate phosphodiesterase beta-3 (Homo sapiens), Q01970; Purified PLC-beta3, fluorogenic substrate; inhibition, % at 12.2 µM; 370,000 tested, 0.18% active; AID 720704, 2013; in the data active = inhibition above about 11%;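 also: 0% = median of compound wells on plate and 100% = full blocker control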
Target sequence (Q01970 whole entry, looked up): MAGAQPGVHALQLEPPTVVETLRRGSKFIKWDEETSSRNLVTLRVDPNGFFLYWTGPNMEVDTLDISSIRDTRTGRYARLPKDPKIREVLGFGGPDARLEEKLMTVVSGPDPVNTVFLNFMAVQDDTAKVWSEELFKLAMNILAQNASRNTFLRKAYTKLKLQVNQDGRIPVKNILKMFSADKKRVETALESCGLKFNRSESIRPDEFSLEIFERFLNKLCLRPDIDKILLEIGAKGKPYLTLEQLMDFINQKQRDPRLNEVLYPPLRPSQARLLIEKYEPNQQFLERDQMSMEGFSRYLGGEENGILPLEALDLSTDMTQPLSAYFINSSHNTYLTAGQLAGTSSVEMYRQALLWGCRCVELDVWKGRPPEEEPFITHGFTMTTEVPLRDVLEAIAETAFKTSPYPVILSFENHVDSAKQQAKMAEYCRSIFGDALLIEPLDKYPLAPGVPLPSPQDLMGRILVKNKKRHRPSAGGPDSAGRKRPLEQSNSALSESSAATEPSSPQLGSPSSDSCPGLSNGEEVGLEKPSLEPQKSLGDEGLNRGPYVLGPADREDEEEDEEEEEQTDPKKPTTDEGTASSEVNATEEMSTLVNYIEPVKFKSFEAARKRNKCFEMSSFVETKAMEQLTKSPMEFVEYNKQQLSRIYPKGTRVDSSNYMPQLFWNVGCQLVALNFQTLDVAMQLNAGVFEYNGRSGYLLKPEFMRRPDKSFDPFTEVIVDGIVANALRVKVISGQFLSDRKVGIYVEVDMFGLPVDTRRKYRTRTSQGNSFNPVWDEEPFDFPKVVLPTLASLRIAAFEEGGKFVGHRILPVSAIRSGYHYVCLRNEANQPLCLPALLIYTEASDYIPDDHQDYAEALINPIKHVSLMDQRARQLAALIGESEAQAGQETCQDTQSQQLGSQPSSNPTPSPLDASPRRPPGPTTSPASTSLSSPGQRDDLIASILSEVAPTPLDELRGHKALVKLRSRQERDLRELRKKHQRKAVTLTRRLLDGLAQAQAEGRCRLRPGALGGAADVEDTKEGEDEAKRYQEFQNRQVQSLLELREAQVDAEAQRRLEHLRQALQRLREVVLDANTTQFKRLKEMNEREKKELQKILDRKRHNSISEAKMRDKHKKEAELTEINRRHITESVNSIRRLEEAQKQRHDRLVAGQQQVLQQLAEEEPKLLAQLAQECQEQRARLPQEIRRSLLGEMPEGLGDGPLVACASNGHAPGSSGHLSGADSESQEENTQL
TbMetRS confirm: T. brucei MetRS inhibitors, confirmation, biochemical, luminescence | shares compounds with TbMetRS inhib | inhibition, % at 11.9 µM | AID 624412, 2012 | 1,400 tested, 93% active | T. brucei MetRS enzyme, luminescence (ATP depletion); in the data active = inhibition above about 7%
Jurkat tox: Jurkat T cell cytotoxicity, cytotoxicity control for T. brucei MetRS inhibitor project, luminescence, high throughput | shares compounds with TbMetRS inhib | Jurkat cells viability, ATP luminescence | inhibition, % at 8.3 µM | 1,400 tested, 12% active | AID 624413, 2012; in the data active = inhibition above about 15%;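 also: 0% = vehicle and 100% = reference inhibitor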
Tb MetRS inh FP: T. brucei MetRS inhibitors, orthogonal assay for T. brucei MetRS inhibitor project, biochemical, fluorescence polarization. shares compounds with TbMetRS inhib. purified T. brucei MetRS. inhibition, % at 11.9 µM. 1,400 tested, 44% active. AID 651607, 2012; in the data active = inhibition above about 17%;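 also: 0% = vehicle wells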
* hit, by the source's call; / = not tested or not shown; ! = repeats disagree.

SMILES	DAGLB inhibitor	PLCg1 inh	sPLA2-III inh	TbMetRS inhib	PLC-beta3 inh	TbMetRS confirm	Jurkat tox	Tb MetRS inh FP
O=C(NC(=S)NNC(=O)c1cnccn1)c1ccc(Cl)cc1	1.0	-1.7	2.8	5.9*	-2.6	1.8	6.1	-4.6
CCOc1cc(C(=O)N2CCC(CC3CC(c4ccccc4)=NO3)(C(=O)NCc3ccc(OC)cc3)CC2)cc(OCC)c1OCC (stereo not given)	0.3	-0.8	-22.3	1.4	4.2	/	/	/
C=CCc1cccc(CNc2cnc3ccccc3c2)c1O	1.4	-54.3	-38.1	6.0*	-78.7	12.1*	30.6*	12.5
Oc1ccccc1CNc1nc2ccccc2n1CCN1CCCCC1	-0.7	1.4	-8.8	0.5	1.4	/	/	/
CCN=C1NC(c2ccc(C(F)(F)F)cc2)C(C(=O)OC)=C(C)N1Cc1cccc(C(F)(F)F)c1 (stereo not given)	/	7.0	-9.1	/	1.7	/	/	/
O=C(CCn1c(=O)oc2ccccc21)Nc1ccc2c(c1)OCCO2	-0.4	1.3	1.7	20.9*	-0.7	0.2	14.0	1.2
Cc1ccccc1C(=O)N(C)[C@H]1C[C@H]2c3[nH]c4c(-c5ccccc5)cccc4c3CCN2C(=O)[C@H]1[C@H](C)O	/	-12.2	-17.1	/	-21.6	/	/	/
O=C(NCc1ccccc1Cl)c1csc([C@@H]2C[C@H](O)[C@@H](CO)O2)n1	/	1.2	15.3	-0.2	0.7	/	/	/
CC(C)CCNC(=O)C1CCCN(C(=O)c2ccc3c(c2)NC(=O)CS3)C1 (stereo not given)	/	3.7	5.8	/	-0.7	/	/	/
O=C(NCCC1=CCCCC1)c1ccc(-n2cncn2)c([N+](=O)[O-])c1	0.8	0.0	7.5	14.7*	-5.8	32.5*	-1.2	19.8*
COc1ccc(OCCCC(=O)OCC(=O)c2ccc3c(c2)NC(=O)CO3)cc1	0.3	4.1	-5.7	-0.3	-0.4	/	/	/
O=c1[nH]c2cc3ccccc3cc2nc1-c1nnnn1C1CCCC1	/	-80.2	-17.8	52.3*	-122.5	60.9*	68.8*	39.8*
C[C@H]1Cn2cnc(C(=O)N3CCN(c4ccccc4)CC3)c2C(=O)N1	/	0.0	-5.5	/	1.9	/	/	/
CC(C)CNC(=O)c1oc2ccccc2c1COc1ccccc1	-9.3	0.5	0.5	-0.3	0.5	/	/	/
C[C@H]1CCC[C@@]2(O[C@H](CCO)C[C@H](O)[C@H]2O)O1	-4.8	3.5	12.2	-0.6	0.6	/	/	/
CC(CCc1ccccc1)NC(=O)c1ccc(-n2cncn2)c([N+](=O)[O-])c1 (stereo not given)	4.3	-2.1	0.9	25.6*	-10.4	54.9*	5.1	30.7*
Cc1ccc(-c2cc(-c3nnc(SCC(=O)N4c5ccccc5Sc5ccccc54)n3N)[nH]n2)cc1	/	0.3	4.8	/	-2.0	/	/	/
Cc1[nH]c2ccccc2c(=O)c1CN1CCCCC1	3.1	6.1	-1.2	-0.1	8.1	/	/	/
O=C(Nc1ccc(Cl)cc1)Nc1ccc(S(=O)(=O)Nc2ncccn2)cc1	5.7	0.9	-25.4	6.2*	1.1	8.4*	-0.8	2.0
O=C(CCS(=O)(=O)c1cccs1)Nc1ccc(C(=O)NCc2cccs2)cc1	-2.1	5.5	-7.2	0.5	-1.8	/	/	/
C=CCNC(=S)NNC(=O)COc1ccc2cc(Br)ccc2c1	1.1	-5.8	-2.7	19.4*	-7.7	46.5*	-0.7	23.6*
CCN(C(=O)[C@@H](C1CC1)[C@@H](O)c1ccc(Cl)cc1)c1ccccc1	/	3.0	-5.3	/	2.2	/	/	/
O=C(O)COc1ccccc1C(Nc1cccnc1)c1cc(Cl)c2cccnc2c1O (stereo not given)	/	/	/	0.0	/	/	/	/
O=C(c1ccncc1)c1ccc(N2CCN(C3CC(=O)N(Cc4ccccc4)C3=O)CC2)cc1 (stereo not given)	2.9	-5.3	-7.3	15.1*	-7.0	27.7*	12.6	5.6
CCN1CCCC1CNc1ncnc2c1[nH]c1ccc(Cl)cc12 (stereo not given)	-0.6	-13.2	0.2	37.9*	-19.4	59.2*	1.8	36.0*
SMILES	DAGLB inhibitor	PLCg1 inh	sPLA2-III inh	TbMetRS inhib	PLC-beta3 inh	TbMetRS confirm	Jurkat tox	Tb MetRS inh FP
O=C(Cn1c(NCCO)nc2ccccc21)c1ccc([N+](=O)[O-])cc1	1.3	0.3	-34.3	19.6*	-4.3	3.2	6.4	7.5
Cc1ccc(CNC(=O)c2nn(C)c(C)c2[N+](=O)[O-])cc1	-1.4	5.7	4.2	-0.4	4.6	/	/	/
C[C@H](O)[C@@H]1C(=O)N2CCc3c([nH]c4ccccc34)[C@@H]2C[C@@H]1N(C)C(=O)c1cc(Cl)cc(Cl)c1	/	-162.2	-21.0	12.6*	-219.4	46.0*	0.4	19.8*
CN(CC(=O)Nc1ccc(Cl)cc1)C(=O)c1ccc(-n2cncn2)c([N+](=O)[O-])c1	1.5	-1.9	-1.7	70.1*	-5.7	100.3*	-2.7	84.9*
COc1ccc(C(=O)N(C)[C@H]2C[C@H]3c4[nH]c5ccccc5c4CCN3C(=O)[C@H]2CO)cc1	-0.2	-278.9	-4.7	44.2*	-330.2	62.5*	-4.0	26.1*
Cc1ccccc1NC(=O)C1CC(=O)N(c2ccc3c4c(cccc24)CC3)C1 (stereo not given)	-1.8	-0.4	-22.6	-0.4	0.6	/	/	/
O=C(NCc1cc(Cl)cc(Cl)c1)c1ccc2nc([C@@H]3O[C@H](CO)[C@@H](O)[C@H]3O)[nH]c2c1	/	-2.8	-1.2	11.4*	2.1	45.1*	-1.7	24.7*
O=C1CC(c2ccccc2)=NO1	5.0	-0.6	-5.6	-0.2	-3.1	/	/	/
Cc1ccc(NC(=O)CSc2nnc3c(n2)[nH]c2ccccc23)cc1	-0.2	0.7	-5.2	0.8	0.3	/	/	/
Cc1nc(SCC(=O)NCc2ccccc2)c2c(=O)n(C)c(=O)n(C)c2n1	-0.1	-3.5	7.3	5.6*	3.7	2.0	6.5	-0.7
CCCC(C(=O)O)n1c(O)c(C=C2N=c3ccccc3=N2)sc1=S (stereo not given)	4.8	-103.9	-3.5	5.8*	-139.0	33.3*	-5.8	10.1
Cc1ccc(NC(=O)CN2CC(C)SC2=NC2CCCCC2)cc1 (stereo not given)	-4.0	1.3	0.8	12.3*!	-0.2	25.0*	4.4	5.9
Cc1ccc(CNC(=O)CSc2nnc3c(n2)[nH]c2ccccc23)cc1	-2.3	0.7	-0.3	16.4*	3.1	68.6*	4.0	45.4*

Screening results as filed in PubChem.
